Data reported in ChEMBL document CHEMBL1155309, “Synthesis of 3,6-disubstituted 7H-1,2,4-triazolo[3,4-b]-1,3,4-thiadiazines as novel analgesic/anti-inflammatory compounds” (Eur J Med Chem, 2009).

Columns and labels:
Mus musculus [1] = assay: Antiinflammatory activity in BALB/c mouse assessed as inhibition of carrageenan-induced paw edema at 200 mg/kg, po after 360 mins; format: functional; settings: 6 h
Summary of the method: (§1)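 Oral dosing in 0.5% CMC/water suspension, vehicle for controls. 1 h later, carrageenan (0.5 mg/25 µl saline) injected subplantar into right hind paw, 25 µl saline into left. Right–left footpad thickness measured by dial callipers every 90 min for 6 h. % inhibition = [(n − n′)/n]×100 versus control. Groups of 3 (100 mg/kg screen) or 4–5 mice.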

Mus musculus [2] = assay: Analgesic activity in BALB/c mouse assessed as decrease in acetic acid-induced writhing at 100 mg/kg, po administered 1 hr prior to acetic acid challenge by Koster's test; format: functional
Summary of the method: (§2)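 Test samples suspended in distilled water/0.5% CMC given orally; vehicle to controls. 1 h later, 3% (w/v) acetic acid i.p. (0.1 ml/10 g). Starting 5 min after injection, writhings counted for 10 min. Result expressed as % change from writhing controls. Groups of 4 mice (preliminary 100 mg/kg) or 4–5 mice (50/200 mg/kg). Two-tailed Student's t test.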

Mus musculus [3] = assay: Analgesic activity in BALB/c mouse assessed as decrease in acetic acid-induced writhing at 50 mg/kg, po administered 1 hr prior to acetic acid challenge by Koster's test; format: functional; summary of the method: as §2
Mus musculus [4] = assay: Analgesic activity in BALB/c mouse assessed as decrease in acetic acid-induced writhing at 200 mg/kg, po administered 1 hr prior to acetic acid challenge by Koster's test; format: functional; summary of the method: as §2
Mus musculus [5] = assay: Gastrointestinal toxicity in BALB/c mouse assessed as acute ulcerogenic risk at 200 mg/kg, po; format: organism-based; set-up: dose 200 mg/kg, route oral; settings: in vivo
Summary of the method: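 Mice, fasted overnight with free water, received 200 mg/kg orally as a suspension in distilled water with 0.5% carboxymethyl cellulose, in groups of 4–5. They were first used in the acetic acid writhing test. Eight hours after that test they were killed under deep ether anaesthesia, and their stomachs were removed and scored for ulcers. Acetylsalicylic acid 200 mg/kg was the reference.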

Mus musculus [6] = assay: Antioxidant activity in BALB/c mouse assessed as TBARS level per gram of wet weight of tissue at 200 mg/kg, po; format: functional; set-up: unit: nmol/g
Summary of the method: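 Mice dosed orally at 200 mg/kg were killed under ether 8 h after the writhing test and stomachs removed. Tissue extract supernatant obtained by centrifugation (1000×g 10 min, then 2000×g 30 min, 4 °C). Heated with TBA in boiling water for 60 min, TCA added, absorbance read at 532 nm against blank tissue. Calibrated with 1,1,3,3-tetraethoxypropane; reported as nmol TBARS/g wet tissue.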

Mus musculus [7] = assay: Acute toxicity in BALB/c mouse assessed as diarrhea and depression at 50 to 200 mg/kg, po after 72 hrs; format: organism-based; set-up: dose 50-200 mg/kg, route oral; settings: in vivo
Mus musculus [8] = assay: Antiinflammatory activity in BALB/c mouse assessed as inhibition of carrageenan-induced paw edema at 200 mg/kg, po after 270 mins; settings: 4.5 h
Mus musculus [9] = assay: Antiinflammatory activity in BALB/c mouse assessed as inhibition of carrageenan-induced paw edema at 100 mg/kg, po after 90 mins; format: functional; settings: 1.5 h; summary of the method: as §1
Mus musculus [10] = assay: Antiinflammatory activity in BALB/c mouse assessed as inhibition of carrageenan-induced paw edema at 100 mg/kg, po after 270 mins; format: functional; settings: 4.5 h; summary of the method: as §1
Mus musculus [11] = assay: Antiinflammatory activity in BALB/c mouse assessed as inhibition of carrageenan-induced paw edema at 100 mg/kg, po after 180 mins; settings: 3 h
Mus musculus [12] = assay: Antiinflammatory activity in BALB/c mouse assessed as inhibition of carrageenan-induced paw edema at 200 mg/kg, po after 270 mins; format: functional; settings: 4.5 h; summary of the method: as §1
Mus musculus [13] = assay: Antiinflammatory activity in BALB/c mouse assessed as inhibition of carrageenan-induced paw edema at 100 mg/kg, po after 180 mins; format: functional; settings: 3 h; summary of the method: as §1
Mus musculus [14] = assay: Antiinflammatory activity in BALB/c mouse assessed as inhibition of carrageenan-induced paw edema at 50 mg/kg, po after 90 mins; format: functional; settings: 1.5 h; summary of the method: as §1
Mus musculus [15] = assay: Antiinflammatory activity in BALB/c mouse assessed as inhibition of carrageenan-induced paw edema at 50 mg/kg, po after 360 mins; format: functional; settings: 6 h; summary of the method: as §1

SMILES | inhibition in vivo at 200 mg/kg (Mus musculus [1]) [%] | inhibition in vivo at 100 mg/kg (Mus musculus [2]) [%] | inhibition in vivo at 50 mg/kg (Mus musculus [3]) [%] | inhibition in vivo at 200 mg/kg (Mus musculus [4]) [%] | Activity (Mus musculus [5]) | Activity (Mus musculus [6]) [nmol] | Activity (Mus musculus [7]) | inhibition in vivo at 200 mg/kg (Mus musculus [8]) [%] | inhibition in vivo at 100 mg/kg (Mus musculus [9]) [%] | inhibition in vivo at 100 mg/kg (Mus musculus [10]) [%] | inhibition in vivo at 100 mg/kg (Mus musculus [11]) [%] | inhibition in vivo at 200 mg/kg (Mus musculus [12]) [%] | inhibition in vivo at 100 mg/kg (Mus musculus [13]) [%] | inhibition in vivo at 50 mg/kg (Mus musculus [14]) [%] | inhibition in vivo at 50 mg/kg (Mus musculus [15]) [%]
COc1ccc(Cc2nnc3n2N=C(c2ccc(Cl)cc2)CS3)cc1 | 38.9 | 33 | 9.9 | 39 | Non-toxic | 97.9 | Non-toxic | 25 | – | – | – | – | – | – | –
COc1cc(CCc2nnc3n2N=C(c2ccc(Cl)cc2)CS3)cc(OC)c1OC | 25 | 50.2 | 28.5 | 54.8 | – | 101.9 | Non-toxic | 39.1 | 29.3 | 34.3 | 36.9 | – | – | – | –
COc1ccc(Cc2nnc3n2N=C(c2ccc(F)cc2)CS3)cc1 | 41.7 | 26.3 | 20.5 | 31.5 | – | 95.4 | Non-toxic | 53.6 | – | – | 34.3 | – | – | – | –
COc1ccc(CCc2n[nH]c(=S)n2N)cc1 | 37.5 | 56.6 | 9.5 | 56.1 | Non-toxic | 105.9 | Non-toxic | 33.9 | – | – | – | – | – | – | –
COc1ccc(CCc2nnc3n2N=C(c2ccc(Cl)cc2)CS3)cc1 | 50 | 71.5 | 20.2 | 62.4 | – | 108.4 | Non-toxic | – | – | – | 29.4 | 20.4 | – | – | –
COc1ccc(Cc2n[nH]c(=S)n2N)cc1 | 33.3 | 30.2 | 23.4 | 46.7 | Non-toxic | 93 | Non-toxic | 32.2 | – | – | – | – | – | – | –
COc1ccc(Cc2nnc3n2N=C(c2ccccc2)CS3)cc1 | – | 39.5 | 14.3 | 46.4 | – | 112.3 | Non-toxic | – | – | – | – | – | – | – | –
COc1ccc2c(c1)c(CC(=O)O)c(C)n2C(=O)c1ccc(Cl)cc1 [INDOMETHACIN] | – | – | – | – | – | – | – | – | 41.9 | – | 43.1 | – | – | – | –
COc1cc(Cc2n[nH]c(=S)n2N)cc(OC)c1OC | 21.2 | 85.8 | 21.6 | 61 | – | 96.2 | Non-toxic | – | – | – | – | 49.2 | 30 | 32.3 | 24.9
